From ChEMBL document CHEMBL1125287, “Synthesis and antifolate evaluation of the 10-propargyl derivatives of 5-deazafolic acid, 5-deazaaminopterin, and 5-methyl-5-deazaaminopterin” (J Med Chem, 1992)

How the values were obtained:
Mus musculus [1] = assay: Antitumor effect (36 mg/kg) against EO771 mammary adenocarcinoma in mice measured as toxic deaths out of 10 mice tested; format: functional
In short: (§1)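 EO771 mammary adenocarcinoma implanted in mice, 10 animals per group. Dosing was once daily for 5 days, starting 1 day after tumor implantation. Toxic deaths were counted over the total on the evaluation day (day 7 or day 14), together with average weight change, tumor volume (4/3πr³, treated/control) and tumor-free animals.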

Dihydrofolate reductase = target: T1, Dihydrofolate reductase (Mus musculus, UniProt P00375); assay: The compound was tested for its inhibitory activity against dihydrofolate reductase(DHFR) derived from L1210 cells.; format: cell-based
T1 sequence (P00375 whole entry): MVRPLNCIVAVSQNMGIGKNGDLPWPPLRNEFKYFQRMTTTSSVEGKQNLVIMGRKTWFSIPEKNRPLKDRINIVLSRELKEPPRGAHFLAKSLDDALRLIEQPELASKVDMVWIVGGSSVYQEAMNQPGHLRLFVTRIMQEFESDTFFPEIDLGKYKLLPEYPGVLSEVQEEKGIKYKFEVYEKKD

Mus musculus [2] = assay: Antitumor effect (36 mg/kg) against EO771 mammary adenocarcinoma in mice measured as T/C(treated/control) on day 14.; format: functional
In short: (§2)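 Mice implanted with EO771 mammary adenocarcinoma were dosed once daily for 5 days, starting 1 day after tumor implantation, with 10 mice per group. On day 7 and day 14 the following were recorded: average body weight change in grams, toxic deaths, tumor-free animals and average tumor volume. Volume was calculated as 4/3πr³ in mm³, and T/C is treated/control volume.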

L1210 [3] = assay: k value for its transport after efflux through L1210 cells; format: functional, Mus musculus
Mus musculus [4] = assay: Antitumor effect (36 mg/kg) against EO771 mammary adenocarcinoma in mice measured as average weight change on day 7; format: functional; in short: as §2
Mus musculus [5] = assay: Antitumor effect (36 mg/kg) against EO771 mammary adenocarcinoma in mice measured as T/C(treated/control) on day 7.; format: functional; in short: as §2
L1210 [6] = assay: The compound was tested for its growth inhibitory activity against L1210 cells; format: functional, cell-based; settings: Mus musculus
Mus musculus [7] = assay: Antitumor effect (36 mg/kg) against EO771 mammary adenocarcinoma in mice measured as average weight change on day 14.; format: functional; in short: as §2
L1210 [8] = assay: Km value for its transport after influx into L1210 cells; format: functional, cell-based; settings: Mus musculus
Mus musculus [9] = assay: Antitumor effect (36 mg/kg) against EO771 mammary adenocarcinoma in mice measured as Tumor free/total on day 7.; format: functional; in short: as §2
Mus musculus [10] = assay: Antitumor effect (36 mg/kg) against EO771 mammary adenocarcinoma in mice measured as Tumor free/total on day 14.; format: functional; in short: as §2
Mus musculus [11] = assay: Antitumor effect (36 mg/kg) against EO771 mammary adenocarcinoma in mice measured as Toxic deaths/total on day 14.; format: functional; in short: as §1
CCRF S-180 = assay: The compound was tested for its growth inhibitory activity against S180 cells.; format: functional, cell-based; settings: Mus musculus
HL-60 = assay: The compound was tested for its growth inhibitory activity against HL60 cells.; format: functional, cell-based; settings: Homo sapiens
Thymidylate synthase [12] = target: T2, Thymidylate synthase (Homo sapiens, UniProt P04818); assay: The compound was tested for its inhibitory activity against thymidylate synthase(TS) derived from K562 cells.; format: cell-based
T2 sequence (P04818 whole entry): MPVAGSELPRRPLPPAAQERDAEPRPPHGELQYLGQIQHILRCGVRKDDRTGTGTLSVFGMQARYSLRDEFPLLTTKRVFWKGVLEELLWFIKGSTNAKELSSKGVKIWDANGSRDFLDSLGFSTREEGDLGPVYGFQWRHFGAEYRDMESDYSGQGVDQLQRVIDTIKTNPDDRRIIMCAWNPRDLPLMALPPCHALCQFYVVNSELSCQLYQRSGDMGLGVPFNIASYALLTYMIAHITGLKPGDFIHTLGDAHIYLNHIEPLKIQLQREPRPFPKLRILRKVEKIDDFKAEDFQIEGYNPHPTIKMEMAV

Thymidylate synthase [13] = target: T2, Thymidylate synthase; assay: The compound was tested for its inhibitory activity against thymidylate synthase(TS) derived from H35F/F cells.
Mus musculus [14] = assay: Antitumor effect (3 mg/kg) against EO771 mammary adenocarcinoma in mice measured as Tumor free/total on day 14; format: functional; in short: as §2
Mus musculus [15] = assay: Antitumor effect (3 mg/kg) against EO771 mammary adenocarcinoma in mice measured as Average weight change on day 14.; format: functional; in short: as §2
Mus musculus [16] = assay: Antitumor effect (3 mg/kg) against EO771 mammary adenocarcinoma in mice measured as T/C(treated/control) on day 7.; format: functional; in short: as §2
Mus musculus [17] = assay: Antitumor effect (3 mg/kg) against EO771 mammary adenocarcinoma in mice measured as Tumor free/total on day 7.; format: functional; in short: as §2
Mus musculus [18] = assay: Antitumor effect (3 mg/kg) against EO771 mammary adenocarcinoma in mice measured as T/C(treated/control) on day 14.; format: functional; in short: as §2
Mus musculus [19] = assay: Antitumor effect (3 mg/kg) against EO771 mammary adenocarcinoma in mice measured as toxic deaths out of 10 mice tested; format: functional; in short: as §1
Mus musculus [20] = assay: Antitumor effect (3 mg/kg) against EO771 mammary adenocarcinoma in mice measured as Average weight change on day 7.; format: functional; in short: as §2
Mus musculus [21] = assay: Antitumor effect (3 mg/kg) against EO771 mammary adenocarcinoma in mice measured as Toxic deaths/total on day 14.; format: functional; in short: as §1
Thymidylate synthase [22] = target: T3, Thymidylate synthase (Lactobacillus casei, UniProt P00469); assay: The compound was tested for its inhibitory activity (IC50) against thymidylate synthase(TS) derived from Lactobacillus casei; set-up: species or system Lacticaseibacillus casei
T3 sequence (P00469 whole entry): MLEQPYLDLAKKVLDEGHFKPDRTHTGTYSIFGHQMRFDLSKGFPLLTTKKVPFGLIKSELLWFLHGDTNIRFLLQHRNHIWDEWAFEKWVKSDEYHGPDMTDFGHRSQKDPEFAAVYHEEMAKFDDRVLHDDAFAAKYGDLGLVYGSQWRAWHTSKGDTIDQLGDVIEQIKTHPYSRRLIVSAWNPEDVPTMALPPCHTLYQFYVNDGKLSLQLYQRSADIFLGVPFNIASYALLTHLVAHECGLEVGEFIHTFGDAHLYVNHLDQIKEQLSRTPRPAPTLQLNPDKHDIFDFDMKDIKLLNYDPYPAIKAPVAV

`C#CCN(Cc1cnc2nc(N)nc(N)c2c1C)c1ccc(C(=O)NC(CCC(=O)O)C(=O)O)cc1` (stereo not given) was tested. Which Toxic deaths (Mus musculus [1]) did it give?
The Toxic deaths was 0.

And the Ki (Dihydrofolate reductase)?
The Ki was 0.00687 nM.

What about the T/C (Mus musculus [2]) of the same compound?
The T/C was 0.08.

And the k (L1210 [3])?
The k was 0.24 min⁻¹.

What about the AWC (Mus musculus [4]) of the same compound?
The AWC was -1.9 g.

What about the T/C (Mus musculus [5]) of the same compound?
Its T/C is 0.09.

What about the IC50 (L1210 [6]) of the same compound?
The IC50 was 0.13 nM.

What about the AWC (Mus musculus [7]) of the same compound?
Its AWC is -0.6 g.

And the Km (L1210 [8])?
The Km was 0.57 µM.

And the Tumor free/total (Mus musculus [9])?
Its Tumor free/total is 2.

What about the Tumor free/total (Mus musculus [10]) of the same compound?
The Tumor free/total was 2.

And the Deaths/total (Mus musculus [11])?
Its Deaths/total is 0.

How did the IC50 (L1210 [6]) turn out when `C#CCN(Cc1ccc2[nH]c(N)nc(=O)c2c1)c1ccc(C(=O)NC(CCC(=O)O)C(=O)O)cc1` (stereo not given) was run?
The IC50 was 2610 nM.

And the IC50 (CCRF S-180)?
The IC50 was 1970 nM.

What about the IC50 (HL-60) of the same compound?
Its IC50 is 5290 nM.

How did the IC50 (Thymidylate synthase [12]) turn out when `C#CCN(Cc1ccc2nc(N)nc(O)c2n1)c1ccc(C(=O)NC(CCC(=O)O)C(=O)O)cc1` (stereo not given) was run?
Its IC50 is 2400 nM.

Which IC50 (L1210 [6]) does the source give for `C#CCN(Cc1cnc2nc(N)nc(O)c2c1)c1ccc(C(=O)NC(CCC(=O)O)C(=O)O)cc1` (stereo not given) here?
The IC50 was 1500 nM.

What about the IC50 (Thymidylate synthase [13]) of the same compound?
Its IC50 is 90 nM.

What about the IC50 (CCRF S-180) of the same compound?
The IC50 was 2350 nM.

What about the IC50 (HL-60) of the same compound?
Its IC50 is 721 nM.

With `CN(Cc1cnc2nc(N)nc(N)c2n1)c1ccc(C(=O)N[C@@H](CCC(=O)O)C(=O)O)cc1` [METHOTREXATE] as the compound, how does the Tumor free/total (Mus musculus [14]) read?
Its Tumor free/total is 0.

What about the k (L1210 [3]) of the same compound?
The k was 0.21 min⁻¹.

What about the AWC (Mus musculus [15]) of the same compound?
Its AWC is 0.8 g.

And the T/C (Mus musculus [16])?
Its T/C is 0.74.

And the Tumor free/total (Mus musculus [17])?
The Tumor free/total was 0.

What about the T/C (Mus musculus [18]) of the same compound?
The T/C was 0.79.

What about the Toxic deaths (Mus musculus [19]) of the same compound?
Its Toxic deaths is 0.

And the AWC (Mus musculus [20])?
The AWC was -0.4 g.

And the Deaths/total (Mus musculus [21])?
Its Deaths/total is 0.

What about the Km (L1210 [8]) of the same compound?
Its Km is 4.86 µM.

With `C#CCN(Cc1cnc2nc(N)nc(N)c2c1)c1ccc(C(=O)NC(CCC(=O)O)C(=O)O)cc1` (stereo not given) as the compound, how does the Ki (Dihydrofolate reductase) read?
The Ki was 0.00585 nM.

What about the k (L1210 [3]) of the same compound?
The k was 0.23 min⁻¹.

What about the IC50 (L1210 [6]) of the same compound?
The IC50 was 0.64 nM.

What about the Km (L1210 [8]) of the same compound?
Its Km is 1.8 µM.

With `C#CCN(Cc1cnc2nc(N)[nH]c(=O)c2n1)c1ccc(C(=O)NC(CCC(=O)O)C(=O)O)cc1` (stereo not given) as the compound, how does the IC50 (Thymidylate synthase [22]) read?
The IC50 was 3900 nM.
